The results in this text go back to ChEMBL document CHEMBL1133980, “New inhibitors of the thioredoxin-thioredoxin reductase system based on a naphthoquinone spiroketal natural product lead” (Bioorg Med Chem Lett, 2001).

Some results are limits rather than exact numbers.

In test [1] the target is T1, Thioredoxin reductase (Homo sapiens, UniProt Q16881+Q9NNW7+Q86VQ6). Nature of the test: Inhibition of thioredoxin-1/thioredoxin reductase system. The class given is functional. The procedure, abridged: (§1)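 Insulin reduction by human placental TrxR plus recombinant human Trx-1 (final 1.0 μM TrxR, 0.8 μM Trx-1) in 100 mM HEPES pH 7.2, 5 mM EDTA with 1 mM NADPH and 2.5 mg/mL bovine insulin, 30 min, 37 °C. Stopped with 6 M guanidine-HCl/Tris pH 8.0/10 mM DTNB; A405 read. IC50 from five concentrations (0.1–50 μM).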

The subject of the next test is MCF7. Nature of the test: Ability to inhibit the growth of MCF-7 cell line. The settings on record: Homo sapiens. The class given is functional, cell-based. The procedure, abridged:
(§2)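 MCF-7 (ER+, p53 replete) and MDA-MB-231 (ER−, p53 deficient) human breast cancer cells were seeded at 4000/well and left to attach overnight. They were then exposed to compound (0.1–30 μM) or 0.1% DMSO vehicle for 72 h. Medium was changed to serum-free medium with 0.1% MTT, incubated 3 h in the dark, and cell number read at 540 nm.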

In a further test the test system is MDA-MB-231. Nature of the test: Ability to inhibit the growth of MDA-MB-231 cell line. The settings on record: Homo sapiens. Type of test: functional, cell-based. The procedure, abridged: as §2
In test [2] the target is T1, Thioredoxin reductase. Nature of the test: Inhibition of thioredoxin reductase. Type of test: protein assay. The method, boiled down: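 Human placental TrxR (final 1.0 μM) in HEPES pH 7.2/EDTA buffer was added to diluted compound. Reaction started with NADPH (final 1 mM) and DTNB (final 10 mM) at 37 °C. A405 for DTNB reduction read every 10 s and initial rates taken. IC50 from five concentrations (0.1–50 μM).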

Test [3] can be described thus: Compound was tested for its ability to inhibit thioredoxin-1/thioredoxin reductase system. Further details: species or system Homo sapiens. The procedure, abridged: as §1

The IC50 is the point on the concentration scale where inhibition reaches its midpoint. Low values mean greater potency, high ones weaker potency. As for `O=C1C=CC2(Oc3cccc4cccc(c34)O2)c2cccc(OCc3ccc(-c4cccc(C(F)(F)F)c4)o3)c21`, the IC50 was 42.4 µM against Thioredoxin reductase [1], 5.5 µM in the test on MCF7, 5.2 µM in the test with MDA-MB-231 and more than 50 µM against Thioredoxin reductase [2].
For `COc1cccc2c1C(=O)C=CC21OCCCO1`, the IC50 was 40.2 µM at Thioredoxin reductase [1], 4.4 µM with MCF7, 5 µM in the test on MDA-MB-231 and more than 50 µM at Thioredoxin reductase [2].
For `O=C1C=CC2(Oc3cccc4cccc(c34)O2)c2cccc(OCc3ccc(Cl)cc3)c21`, the IC50 at Thioredoxin reductase [1] is more than 50 µM; in the test with MCF7 it was more than 10 µM; with MDA-MB-231 it was 8 µM; against Thioredoxin reductase [2], more than 50 µM.
In the case of `C/C=C(\C)COc1cccc2c1C(=O)C=CC21Oc2cccc3cccc(c23)O1`, the IC50 against Thioredoxin reductase [1] was more than 50 µM; in the test with MCF7 it was 4.3 µM; in the test on MDA-MB-231, 5.3 µM.
Regarding `O=C1C=CC2(Oc3cccc4cccc(c34)O2)c2cccc(OCc3ccccn3)c21`, the IC50 is 41.8 µM at Thioredoxin reductase [1], 2 µM with MCF7, 2.8 µM in the test with MDA-MB-231 and more than 50 µM at Thioredoxin reductase [2].
Consider `O=C1C=CC2(Oc3cccc4cccc(c34)O2)c2cccc(OCc3ccc(-c4cccc(Cl)c4)o3)c21`, for which the IC50 is more than 50 µM at Thioredoxin reductase [1], more than 10 µM in the test with MCF7, more than 10 µM in the test with MDA-MB-231 and more than 50 µM at Thioredoxin reductase [2].
For `C=C(C)COc1cccc2c1C(=O)C=CC21Oc2cccc3cccc(c23)O1`, the IC50 is 4.8 µM against Thioredoxin reductase [1], 7.8 µM in the test on MCF7, 8.2 µM in the test on MDA-MB-231 and more than 50 µM against Thioredoxin reductase [2].
Regarding `C/C=C/COc1cccc2c1C(=O)C=CC21Oc2cccc3cccc(c23)O1`, the 50% inhibitory concentration (IC50) against Thioredoxin reductase [1] was more than 50 µM; in the test with MCF7, 1.3 µM; in the test with MDA-MB-231, 2.9 µM.
With `O=C1C=CC2(Oc3cccc4cccc(c34)O2)c2cccc(OCc3ccco3)c21`, the IC50 is more than 50 µM against Thioredoxin reductase [1], 1.1 µM with MCF7 and 2.5 µM with MDA-MB-231.
Taken in the same sequence, the figures for `O=C1C=CC2(Oc3cccc4cccc(c34)O2)C23OC12CCCC3=O` (configuration not stated) were 44 µM, 1.3 µM and 3.4 µM.
As for `O=C1[C@@H]2O[C@@H]2C2(Oc3cccc4cccc(c34)O2)[C@@]23O[C@@]12CCCC3=O`, the IC50 on Thioredoxin reductase [1] is more than 50 µM; with MCF7, 4.6 µM; with MDA-MB-231, 8.2 µM.
Take `O=C1C=CC2(Oc3cccc4cccc(c34)O2)c2cccc(OCc3ccncc3)c21`: the 50% inhibitory concentration (IC50) against Thioredoxin reductase [1] is more than 50 µM; with MCF7, 8 µM; with MDA-MB-231, 7.3 µM; at Thioredoxin reductase [2], more than 50 µM.
For the compound `O=C1C=CC2(Oc3cccc4cccc(c34)O2)c2cccc(OCc3ccc(Br)cc3)c21`, the 50% inhibitory concentration (IC50) against Thioredoxin reductase [1] is more than 50 µM; with MCF7 it was more than 10 µM; in the test on MDA-MB-231 it was 9.3 µM; at Thioredoxin reductase [2] it was more than 50 µM.
In the case of `O=C1C=CC2(Oc3cccc4cccc(c34)O2)c2cccc(OCc3cccnc3)c21`, the IC50 at Thioredoxin reductase [1] is more than 50 µM; in the test with MCF7 it was 1.5 µM; in the test with MDA-MB-231, 1.4 µM; at Thioredoxin reductase [2], more than 50 µM.
With `O=C1C=CC2(Oc3cccc4cccc(c34)O2)c2cccc(O)c21`, the IC50 against Thioredoxin reductase [1] came out at 0.35 µM; in the test on MCF7, 1 µM; in the test with MDA-MB-231 it was 2.4 µM; at Thioredoxin reductase [2], 12 µM.
In the case of `C=CCOc1cccc2c1C(=O)C=CC21Oc2cccc3cccc(c23)O1`, the 50% inhibitory concentration (IC50) against Thioredoxin reductase [1] is 23.2 µM; in the test on MCF7 it was 2 µM; with MDA-MB-231, 2.7 µM; against Thioredoxin reductase [2], more than 50 µM.
Consider `CC/C=C/CCOc1cccc2c1C(=O)C=CC21Oc2cccc3cccc(c23)O1`, for which the figures for the IC50 against Thioredoxin reductase [1], in the test with MCF7 and with MDA-MB-231 were more than 50 µM, more than 30 µM and 9.2 µM, respectively.
As to `O=C1C=CC2(Oc3cccc4cccc(c34)O2)c2cccc(OCc3ccc(-c4ccccc4C(F)(F)F)o3)c21`, the IC50 against Thioredoxin reductase [1] is more than 50 µM; in the test on MCF7, 5 µM; in the test on MDA-MB-231, 4.9 µM; on Thioredoxin reductase [2], more than 50 µM.
Regarding `COc1cccc(COc2cccc3c2C(=O)C=CC32Oc3cccc4cccc(c34)O2)c1`, the IC50 against Thioredoxin reductase [1] is more than 50 µM; in the test with MCF7, 2.3 µM; in the test with MDA-MB-231 it was 2.7 µM.
As to `CC(C)=CCOc1cccc2c1C(=O)C=CC21Oc2cccc3cccc(c23)O1`, the values for the half-inhibitory concentration (IC50) at Thioredoxin reductase [1], in the test with MCF7 and in the test with MDA-MB-231 were more than 50 µM, 2 µM and 3.6 µM, respectively.
`O=C1C=CC2(Oc3cccc4cccc(c34)O2)c2cccc(OCCc3ccccc3)c21`: the IC50 against Thioredoxin reductase [1] was more than 50 µM; with MCF7 it was 3.9 µM; with MDA-MB-231 it was 4.6 µM.
Take `O=C1C=CC2(Oc3cccc4cccc(c34)O2)C2=C1CCCC2=O`: the concentration for half-maximal inhibition (IC50) was found to be 2.1 µM on Thioredoxin reductase [1], 3.8 µM with MCF7 and 6.4 µM in the test with MDA-MB-231.
Taken in the same sequence, the figures for `O=C1C=CC2(Oc3cccc4cccc(c34)O2)C2=C1[C@@H](O)C1C3C=CC(C3)C1[C@H]2O` (some centres not stated) were 8 µM, 1.3 µM and 2.1 µM.
As to `O=C1C=C[C@H](O)[C@@]23O[C@@]12C1(Oc2cccc4cccc(c24)O1)[C@@H]1O[C@@H]1[C@@H]3O`, the IC50 on Thioredoxin reductase [1] was determined as 4.5 µM; with MCF7, 1.5 µM; in the test with MDA-MB-231 it was 2 µM; against Thioredoxin reductase [2], 13.5 µM.
Consider `O=C1C=CC2(Oc3cccc4cccc(c34)O2)c2cccc(OCc3ccc(-c4ccccc4Cl)o3)c21`, for which the IC50 against Thioredoxin reductase [1] was more than 50 µM; in the test on MCF7 it was more than 10 µM; in the test on MDA-MB-231, more than 10 µM; against Thioredoxin reductase [2], more than 50 µM.
Regarding `O=C1C=CC2(Oc3cccc4cccc(c34)O2)c2cccc(OC/C=C/c3ccccc3)c21`, the concentration for half-maximal inhibition (IC50) at Thioredoxin reductase [1] is more than 50 µM; in the test with MCF7, 7.9 µM; with MDA-MB-231 it was 7.5 µM.
As for `O=C1C=CC2(Oc3cccc4cccc(c34)O2)c2cccc(OCc3ccoc3)c21`, the IC50 against Thioredoxin reductase [1] was 23.2 µM; in the test with MCF7, 2 µM; in the test on MDA-MB-231, 2 µM; against Thioredoxin reductase [2], more than 50 µM.
As for `CC(C)=CCC/C(C)=C/COc1cccc2c1C(=O)C=CC21Oc2cccc3cccc(c23)O1`, the results for the IC50 (in test [3]; with MCF7; with MDA-MB-231) were more than 50 µM, 4.6 µM and 2 µM, respectively.
Turning to `CCCCCCOc1cccc2c1C(=O)C=CC21Oc2cccc3cccc(c23)O1`, the IC50 at Thioredoxin reductase [1] was more than 50 µM; with MCF7, 13.4 µM; in the test on MDA-MB-231 it was 13.6 µM.
Regarding `O=C1CCCC2=C1C1(Oc3cccc4cccc(c34)O1)C1OC1C2=O` (configuration not stated), the figures for the IC50 against Thioredoxin reductase [1], with MCF7 and in the test with MDA-MB-231 were 12.2 µM, 4.6 µM and 23 µM, respectively.
Regarding `O=C1[C@@H]2O[C@@H]2C2(Oc3cccc4cccc(c34)O2)[C@]23O[C@]12CCCC3=O`, the IC50 is 13.5 µM on Thioredoxin reductase [1], 2.8 µM in the test on MCF7 and 2.9 µM in the test with MDA-MB-231.
Consider `O=C1C=CC2(OCCO2)c2cccc(O)c21`, for which the IC50 against Thioredoxin reductase [1] was 3.4 µM; with MCF7, 4.2 µM; in the test with MDA-MB-231, 4.3 µM; on Thioredoxin reductase [2], 8.8 µM.
As to `O=C1C=CC2(Oc3cccc4cccc(c34)O2)c2cccc(OCc3ccc(-c4ccc(Br)cc4)o3)c21`, the IC50 against Thioredoxin reductase [1] was found to be 10.2 µM; with MCF7, 5.7 µM; with MDA-MB-231, 7.8 µM; against Thioredoxin reductase [2], 20.1 µM.
Consider `C/C=C(/C)COc1cccc2c1C(=O)C=CC21Oc2cccc3cccc(c23)O1`, for which the results for the IC50 against Thioredoxin reductase [1], in the test with MCF7 and in the test with MDA-MB-231 were more than 50 µM, 1.9 µM and 4.5 µM, respectively.
With `C#CCOc1cccc2c1C(=O)C=CC21Oc2cccc3cccc(c23)O1`, the IC50 at Thioredoxin reductase [1] was 13.4 µM; with MCF7 it was 4.3 µM; with MDA-MB-231, 4.7 µM; on Thioredoxin reductase [2], more than 50 µM.
`COc1ccc(COc2cccc3c2C(=O)C=CC32Oc3cccc4cccc(c34)O2)cc1`: the half-inhibitory concentration (IC50) is more than 50 µM against Thioredoxin reductase [1], 0.7 µM with MCF7, 2.2 µM in the test with MDA-MB-231 and more than 50 µM on Thioredoxin reductase [2].
